Screens as filed in PubChem.
Apaf-1 act = activators of human Apaf-1 apoptosome; activity change, negative = activation, % at 20 µM; O14727; AID 489031; Apaf-1 apoptosome caspase-3 activation, DEVD-Rh110 fluorescence; active compounds read low; 330,000 compounds, 0.31% hits;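 active = activity change at or below -40% at 20 µM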
Target sequence (O14727 whole entry, looked up): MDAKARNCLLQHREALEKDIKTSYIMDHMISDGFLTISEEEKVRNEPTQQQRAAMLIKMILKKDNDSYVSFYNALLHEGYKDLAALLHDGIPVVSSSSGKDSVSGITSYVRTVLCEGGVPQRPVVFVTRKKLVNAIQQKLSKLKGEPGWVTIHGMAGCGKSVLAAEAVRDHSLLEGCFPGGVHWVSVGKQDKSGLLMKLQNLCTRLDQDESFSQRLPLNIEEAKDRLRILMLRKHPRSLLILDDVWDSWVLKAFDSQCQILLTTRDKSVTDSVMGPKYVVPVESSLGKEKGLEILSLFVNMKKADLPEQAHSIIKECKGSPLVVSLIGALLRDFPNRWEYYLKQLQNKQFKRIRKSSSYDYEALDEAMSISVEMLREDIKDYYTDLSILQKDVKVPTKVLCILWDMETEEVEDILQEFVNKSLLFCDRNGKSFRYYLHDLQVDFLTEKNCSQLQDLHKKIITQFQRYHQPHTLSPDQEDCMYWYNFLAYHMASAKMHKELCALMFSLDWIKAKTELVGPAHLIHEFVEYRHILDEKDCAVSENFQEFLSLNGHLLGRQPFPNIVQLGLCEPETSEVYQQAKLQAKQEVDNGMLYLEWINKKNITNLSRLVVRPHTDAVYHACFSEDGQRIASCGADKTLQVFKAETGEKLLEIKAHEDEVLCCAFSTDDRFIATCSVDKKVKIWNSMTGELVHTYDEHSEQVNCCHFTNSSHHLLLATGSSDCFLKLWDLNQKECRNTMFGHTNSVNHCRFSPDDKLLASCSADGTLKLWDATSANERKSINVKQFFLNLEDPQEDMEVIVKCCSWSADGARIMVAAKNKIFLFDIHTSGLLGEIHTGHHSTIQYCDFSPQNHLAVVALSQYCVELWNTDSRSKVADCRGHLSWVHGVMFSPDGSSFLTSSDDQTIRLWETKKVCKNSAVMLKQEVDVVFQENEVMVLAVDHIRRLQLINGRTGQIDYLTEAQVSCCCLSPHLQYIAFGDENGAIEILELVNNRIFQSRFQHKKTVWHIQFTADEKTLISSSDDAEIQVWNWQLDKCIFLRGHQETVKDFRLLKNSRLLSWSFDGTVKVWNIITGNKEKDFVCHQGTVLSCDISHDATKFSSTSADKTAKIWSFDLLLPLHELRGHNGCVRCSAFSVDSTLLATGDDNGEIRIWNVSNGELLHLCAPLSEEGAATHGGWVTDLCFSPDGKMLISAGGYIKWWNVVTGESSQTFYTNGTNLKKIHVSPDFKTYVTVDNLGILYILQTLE
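Assay system – biochemical Apaf-1 apoptosome reconstitution · Medium – 20 mM HEPES buffer, pH 7.5, containing CHAPS and BSA · Incubation – 30 min preincubation, 50 min reaction, room temperature · Measured by – Caspase-3-released Rh110 fluorescence, 540 nm emission, 480 nm excitation · Read-out – Caspase-3 cleavage activity downstream of Apaf-1 activation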
Rh110 interf act = Rh110 signal interference in Apaf-1 activator counter-screen; shares compounds with Apaf-1 act; AID 504616; Rh110 fluorescence interference, quenched caspase reaction, Ex480/Em540; 980 tested, under 10 active; fluorescence interference (activity change), % at 20 µM, hits read low;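 active = mean activity change at or below -40% when tested at 20 µM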
Apaf-1 act conf = confirmation of human Apaf-1 activators; activity change, negative = activation, % at 20 µM; reconstituted apoptosome caspase-3 activity, DEVD-Rh110 fluorescence; active compounds read low; 980 compounds, 5% hits; shares compounds with Apaf-1 act;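 active = mean activity change at or below -40%, meaning activation of 40% or more, at 20 µM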
Active calls of the source: *; x = no result shown. Only a sample is shown.

SMILES | Apaf-1 act | Rh110 interf act | Apaf-1 act conf
Cn1c(CCN2CCCCC2)nc2cc(NC(=O)COc3ccccc3)ccc21 | 52.6 | x | x
CC1CCN(S(=O)(=O)c2ccc3c4c2CC(=O)N4CC(C)S3)CC1 (stereo not drawn) | 94.4 | x | x
Cc1cc2cc(CNS(=O)(=O)c3ccccc3)ccc2n1C | 60.9 | x | x
CCC1CCCCN1C(=O)COc1ccc(N(C)S(=O)(=O)c2ccc(C)cc2)cc1 (stereo not drawn) | 50.9 | x | x
NS(=O)(=O)c1ccc(NC2=CC(=O)C(=O)c3ccccc32)cc1 | 95.0 | x | x
COc1ccc(/C=C/C(=O)OCC(=O)N2CCCC2)c(OC)c1 | -40.5* | 7.3 | 14.9
CSc1ccccc1NC(=O)c1cc(S(=O)(=O)N(C)C)ccc1N1CCCC1 | 51.6 | x | x
CC(=O)O[C@]1(C(C)=O)CC[C@H]2[C@@H]3C[C@H](C)C4=CC(=O)CC[C@]4(C)[C@H]3CC[C@@]21C | 17.8 | x | x
c1ccc2c(-c3ccc(OCCN4CCCCC4)cc3)c(-c3ccsc3)sc2c1 | 59.1 | x | x
Cc1ccc(S(=O)(=O)N2CCN(C(=O)COC(=O)c3ccc([N+](=O)[O-])o3)CC2)c(C)c1 | 59.3 | x | x
CCNC(=S)Nc1cccc(NC(=O)c2ccccc2O)c1 | -206.5* | -3.3 | 14.8
CCOC(=O)c1ccc(-n2[nH]c(-c3ccccc3)cc2=O)cc1 | 42.6 | x | x
COc1ccc(C2(c3ccc(OC)cc3)NC(=O)N(CC(=O)Nc3ccc(N4CCOCC4)cc3)C2=O)cc1 | 40.9 | x | x
O=C(Nc1ncn[nH]1)c1c(Cl)ccc(Cl)c1Cl | -46.6* | -2.5 | 9.7
Cc1sc2ncn(CC(=O)NCCCC(=O)N3CCN(c4ccccc4)CC3)c(=O)c2c1C | -312.6* | 1.7 | 7.9
O=C1C=C(Nc2ccccc2O)c2ccccc2C1=O | 96.4 | x | x
CCN(CC)CCOc1ccc(/C(=C(/Cl)c2ccccc2)c2ccccc2)cc1 | 66.2 | x | x
COc1ccc(NC(=S)Nc2ccccn2)c(OC)c1 | -48.0* | -0.2 | 17.0
O=C(N/N=C\c1ccc(-c2ccccc2[N+](=O)[O-])o1)C1COc2ccccc2O1 (stereo not drawn) | 79.5 | x | x
COc1cc(/C=C/C(=O)OCC(=O)Nc2cc(C)c(C)cc2[N+](=O)[O-])ccc1O | -70.6* | -3.1 | -27.1
Nc1cc2nsnc2cc1Br | 98.2 | x | x
CCSc1ccc2c(c1)N(CCCN1CCN(C)CC1)c1ccccc1S2 | 56.8 | x | x
C=C[C@H]1CN2CC[C@H]1C[C@@H]2[C@@H](O)c1ccnc2ccc(OC)cc12 | -3.0 | x | x
CN(Cc1ccc(Cl)c(Cl)c1)C(=O)c1cccc(S(=O)(=O)N2CCN(Cc3ccccc3)CC2)c1 | 71.8 | x | x
O=C(/C=C\c1ccc2c(c1)OCO2)NC1(C(=O)Nc2ccc3c(c2)OCO3)CCCCC1 | -87.2* | 2.7 | 14.4
SMILES | Apaf-1 act | Rh110 interf act | Apaf-1 act conf
Cc1cc(N2CCCCC2)nc(N2CCOCC2)n1 | -56.7* | 5.9 | 10.4
NS(=O)(=O)c1ccc(Cc2ncc(C(F)(F)F)cc2Cl)s1 | -40.0* | 0.9 | 7.5
Cn1c(=O)n(C)c2cc(/C=N/NC(=O)c3cc4cc(Br)ccc4o3)ccc21 | 43.0 | x | x
Clc1cccc(Cl)c1CNC1CCCC1 | -48.3* | -2.2 | 2.1
Fc1ccc(F)c(C2=NNC(=Nc3ccccc3F)SC2)c1 | -44.9* | 5.2 | 16.3
CC(C)NC(=O)C1CCN(S(=O)(=O)c2ccc(N3CCCC3=O)cc2)CC1 | -331.6* | -3.0 | 2.2
CCN(CCO)c1ccc(NC(=S)Nc2cccc(S(=O)(=O)N(C)C)c2)cc1 | 42.9 | x | x
Nc1c(S(=O)(=O)c2cccs2)c2nc3ccccc3nc2n1CCc1ccccc1 | 70.8 | x | x
O=C(c1ccccc1)C(O)c1ccccc1 (stereo not drawn) | -40.9* | 4.1 | 4.2
COc1ccc(Cn2c(SCc3ccccc3C)nc3cc(OC)c(OC)cc3c2=N)cc1 | 69.7 | x | x
COc1ccccc1CCn1c(N)c(C#N)c2nc3ccccc3nc21 | 40.0 | x | x
O=C(C[C@H]1C[C@H](C(=O)N2CCOCC2)[C@@]2(CCC3CCCC3)c3[nH]c4ccc(Cl)cc4c3CCN2C1=O)NCCCn1ccnc1 | 58.2 | x | x
CC1=NN(c2ccc(C)c(C)c2)C(=O)/C1=C/c1ccc2c(c1)n(C)c(=O)n2C | 93.7 | x | x
CCCCCCCCCCCCC/C=C/[C@@H](O)[C@@H](N)CO | 79.2 | x | x
O=C(CSc1ccc(-c2ccc3c(c2)OCO3)nn1)Nc1nccs1 | -45.3* | 8.6 | 11.5
Cc1cccc(-n2ncc3c2CCCC3NC(=O)CN2CCCC2=O)c1C (stereo not drawn) | -203.0* | 4.8 | 4.1
COc1ccc(S(N)(=O)=O)cc1-c1nnc2c3ccccc3c(C)nn12 | -54.3* | 14.0 | 13.3
Cc1[nH]n(-c2ccccc2)c(=O)c1C(C[N+](=O)[O-])c1ccc(Cl)cc1 (stereo not drawn) | 88.2 | x | x
COc1ccc(O)c(C(c2c(C)[nH][nH]c2=O)c2c(C)[nH][nH]c2=O)c1 | 66.5 | x | x
CCCCN(CC)S(=O)(=O)c1ccc(C(=O)N(CCCN(C)C)c2nc3cc(C)cc(C)c3s2)cc1 | 47.1 | x | x
CCCCCCNC(=O)N[C@@H](C(=O)NCCC[C@H]1CN2C(=NC[C@@H]2Cc2ccccc2)N1CCc1cccc(OC)c1)C(C)C | 53.7 | x | x
O=C1C(=C(O)c2ccccc2)C(=O)c2ccccc21 | 41.5 | x | x
COC(=O)C1=C(C)NC(C)=C(C(=O)OC(C)C)C1c1cccc2nonc12 (stereo not drawn) | -207.2* | 1.0 | 7.5
O=C(/C=C/c1ccc(-c2ccccc2[N+](=O)[O-])o1)c1ccco1 | 42.8 | x | x
Cc1c(C(=O)Nc2ccc(S(=O)(=O)N(C)C3CCN(C)CC3)cc2)oc2ccccc12 | 52.6 | x | x
SMILES | Apaf-1 act | Rh110 interf act | Apaf-1 act conf
C[C@@H]1[C@H]2[C@@H]3CC[C@@H](C3)[C@H]2CN[C@H]1c1cn(Cc2ccccc2)c2ccccc12 | 61.6 | x | x
CCc1ccc(CNc2ccc(O)cc2)cc1 | 95.9 | x | x
CC(=O)c1c(O)cc(C)n(Cc2ccccc2)c1=O | -71.1* | 10.4 | 8.8
c1ccc(C[C@H]2CN=C(Nc3ccccc3)N2CCCC2CCCCC2)cc1 | 47.2 | x | x
Cc1cc2cc(CNC(=S)Nc3ccc(OC(F)(F)F)cc3)ccc2n1C | 59.1 | x | x
C#CCOCCOCCOCCNc1nc(N2CCN(C(=O)CCCCCCCCCCNC(=O)[C@H]([C@@H](C)CC)n3cc(CCCCCN)nn3)CC2)nc(N2CCN(C(=O)CCCCCCCCCCNC(=O)[C@@H]([C@H](C)O)n3cc(C)nn3)CC2)n1 | 49.9 | x | x
Cc1ccc(Cl)cc1NC1=C/C(=N\S(=O)(=O)c2cccs2)c2ccccc2C1=O | 95.0 | x | x
COc1ccc(-c2cc(=O)n(CCC#N)[nH]2)cc1 | 94.3 | x | x
CC(=O)NC1=C(NC2CCS(=O)(=O)C2)C(=O)c2ccccc2C1=O (stereo not drawn) | 40.8 | x | x
O=C(Nc1ccccc1C(=O)N1CCN(Cc2ccccc2)CC1)c1ccccc1 | -95.2* | -15.5 | 8.0
N#C/C(=C/c1cn(-c2ccccc2)nc1-c1cccc(OCc2ccc(F)cc2)c1)C(=O)NCCCn1ccnc1 | 43.9 | x | x
C/C(=N/NC(=O)Cc1cc(=O)[nH][nH]1)c1ccc([N+](=O)[O-])cc1 | 54.9 | x | x
COc1cc2ccccc2cc1C(=O)Nc1sc2c(c1C(N)=O)CCN(C(C)C)C2 | 51.2 | x | x
CN(C)C(=O)c1ccc(NC(=O)COc2cccc(Oc3ccccc3)c2)cc1 | 61.1 | x | x
